Data as given in ChEMBL document CHEMBL1153430 (J Med Chem, 2009).

Experiments:
[1] = Negative inotropic activity in guinea pig left atrium assessed as decrease in atrial tension; assay type: functional, tissue-based; details: Cavia porcellus, Cardiac atrium
Aorta [2] = assay: Vasorelaxant activity in potassium-depolarized guinea pig thoracic aorta assessed as inhibition of calcium-induced contraction at 100 uM; assay type: functional, Cavia porcellus; set-up: scale not given: the % may be the effect or the level left
[3] = Negative inotropic activity in guinea pig left atrium assessed as decrease in atrial tension at 100 uM relative to control; assay type: functional, Cavia porcellus, Cardiac atrium; set-up: scale not given: the % may be the effect or the level left
Procedure, shortened: (§1)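 Guinea pig isolated atria, compound given at increasing doses. Left atrium driven at 1 Hz: percent decrease in developed tension (inotropy, EC50). Spontaneously beating right atrium: percent decrease in rate (chronotropy, EC30). Probit analysis (Litchfield-Wilcoxon), n = 6-7. Potencies not calculated when maximal effect <50%.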

[4] = Negative chronotropic activity in guinea pig spontaneously beating right atrium assessed as decrease in atrial rate at 100 uM relative to control; assay type: functional, Cavia porcellus, Cardiac atrium; set-up: scale not given: the % may be the effect or the level left; procedure, shortened: as §1
Aorta [5] = assay: Vasorelaxant activity in potassium-depolarized guinea pig thoracic aorta assessed as inhibition of calcium-induced contraction at 50 uM; assay type: functional, Cavia porcellus; set-up: scale not given: the % may be the effect or the level left
[6] = Negative chronotropic activity in guinea pig spontaneously beating right atrium assessed as decrease in atrial rate at 10 uM relative to control; assay type: functional, Cavia porcellus, Cardiac atrium; set-up: scale not given: the % may be the effect or the level left; procedure, shortened: as §1
[7] = Negative inotropic activity in guinea pig left atrium assessed as decrease in atrial tension at 5 uM relative to control; assay type: functional, Cavia porcellus, Cardiac atrium; set-up: scale not given: the % may be the effect or the level left; procedure, shortened: as §1
[8] = target: T1, Voltage-gated L-type calcium channel (Rattus norvegicus, UniProt P22002+Q02485+P27732); assay: Displacement of [3H]diltiazem from L-type calcium channel in Sprague-Dawley rat cardiac myocytes by liquid scintillation counting; assay type: cell-based; details: for Activity: rat
Heart [9] = assay: Effect on cardiac activity in guinea pig spontaneously beating heart assessed as change in atrioventricular conduction time at 1 uM relative to control; assay type: functional, Cavia porcellus
Procedure, shortened: (§2)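 Isolated perfused, spontaneously beating guinea pig heart. Readouts: +(dP/dt)max (maximal rate of rise of left ventricular pressure), heart rate from ECG, coronary perfusion pressure, PR interval. Given as percent change from basal at the highest concentration tested (1 µM), mean ± SEM. pEC50 taken from log concentration-response curves, n = 4-6.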

Heart [10] = assay: Effect on cardiac activity in guinea pig spontaneously beating heart assessed as change in heart rate at 1 uM relative to control; assay type: functional, Cavia porcellus; procedure, shortened: as §2
Heart [11] = assay: Effect on cardiac activity in guinea pig spontaneously beating heart assessed as change in left ventricular pressure; details: Cavia porcellus, read-out: pEC50 (converted)
[12] = Negative chronotropic activity in guinea pig spontaneously beating right atrium assessed as decrease in atrial rate at 1 uM relative to control; assay type: functional, Cavia porcellus, Cardiac atrium; set-up: scale not given: the % may be the effect or the level left
Heart [13] = assay: Effect on cardiac activity in guinea pig spontaneously beating heart assessed as change in coronary perfusion pressure; details: Cavia porcellus, read-out: pEC50 (converted)
[14] = Negative inotropic activity in guinea pig left atrium assessed as decrease in atrial tension at 10 uM relative to control; assay type: functional, Cavia porcellus, Cardiac atrium; set-up: scale not given: the % may be the effect or the level left; procedure, shortened: as §1
[15] = Negative chronotropic activity in guinea pig spontaneously beating right atrium assessed as decrease in atrial rate; assay type: functional; details: Cavia porcellus, Cardiac atrium; procedure, shortened: as §1
Heart [16] = assay: Effect on cardiac activity in guinea pig spontaneously beating heart assessed as change in coronary perfusion pressure at 1 uM relative to control; assay type: functional, Cavia porcellus; procedure, shortened: as §2
Heart [17] = assay: Effect on cardiac activity in guinea pig spontaneously beating heart assessed as change in left ventricular pressure at 1 uM relative to control; assay type: functional, Cavia porcellus; procedure, shortened: as §2
[18] = Negative chronotropic activity in guinea pig spontaneously beating right atrium assessed as decrease in atrial rate at 5 uM relative to control; assay type: functional, Cavia porcellus, Cardiac atrium; set-up: scale not given: the % may be the effect or the level left
[19] = target: T1, Voltage-gated L-type calcium channel; assay: Stimulation of [3H]diltiazem binding to L-type calcium channel in Sprague-Dawley rat cardiac myocytes at 1 uM by liquid scintillation counting; assay type: cell-based
[20] = Negative inotropic activity in guinea pig left atrium assessed as decrease in atrial tension at 50 uM relative to control; assay type: functional, Cavia porcellus, Cardiac atrium; set-up: scale not given: the % may be the effect or the level left
[21] = Negative chronotropic activity in guinea pig spontaneously beating right atrium assessed as decrease in atrial rate at 50 uM relative to control; assay type: functional, Cavia porcellus, Cardiac atrium; set-up: scale not given: the % may be the effect or the level left; procedure, shortened: as §1
[22] = Ratio of IC50 for L-type calcium channel in Wistar rat tail artery smooth muscle cells to EC50 for negative inotropic activity in guinea pig left atrium; set-up: species or system Cardiac atrium
[23] = target: T1, Voltage-gated L-type calcium channel; assay: Inhibition of L-type calcium channel in Wistar rat tail artery smooth muscle cells assessed as blockade of barium[…] current at 10 uM by whole cell patch-clamp assay
Procedure, shortened: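 Single smooth muscle cells isolated from rat tail main artery. Peak barium current through L-type channels [I_Ba(L)] recorded under cumulative concentrations, reported as percent inhibition. IC50 from log concentration-response curves, mean ± SEM, n = 4.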

Aorta [24] = assay: Vasorelaxant activity in potassium-depolarized guinea pig thoracic aorta assessed as inhibition of calcium-induced contraction; assay type: functional, Cavia porcellus; set-up: scale not given: the % may be the effect or the level left
[25] = target: T1, Voltage-gated L-type calcium channel; assay: Inhibition of L-type calcium channel in Wistar rat tail artery smooth muscle cells assessed as blockade of barium[…] current by whole cell patch-clamp assay; details: for Activity: rat
Procedure, shortened: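 Single smooth muscle cells isolated from rat tail main artery. Peak barium current through L-type channels [I_Ba(L)] recorded under cumulative concentrations, reported as percent inhibition.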

[26] = Negative inotropic activity in guinea pig left atrium assessed as decrease in atrial tension at 1 uM relative to control; assay type: functional, Cavia porcellus, Cardiac atrium; set-up: scale not given: the % may be the effect or the level left

| SMILES | EC50 [1] [nM] | Activity (Aorta [2]) [%] | Activity [3] [%] | Activity [4] [%] | Activity (Aorta [5]) [%] | Activity [20] [%] | Activity [21] [%] | also measured |
| --- | --- | --- | --- | --- | --- | --- | --- | --- |
| CS/C=C(/C)n1c(C(=O)c2ccc(Cl)cc2)noc1=O | 1450 | – | – | – | 8 | 71 | 10 | – |
| C/C(=C/SCc1ccccc1)n1c(C(=O)c2ccc(Cl)cc2)noc1=O | 1550 | 33 | 78 | 5 | – | – | – | – |
| C=CCS/C=C(/C)n1c(C(=O)c2ccc(Br)cc2)noc1=O | 1290 | 21 | 89 | – | – | – | 18 | – |
| CCS/C=C(/C)n1c(C(=O)c2ccc(Br)cc2)noc1=O | 1330 | 43 | 89 | 18 | – | – | – | – |
| C=CCS/C=C(/C)n1c(C(=O)c2ccc(Cl)cc2)noc1=O | 1350 | 23 | 70 | – | – | – | – | Activity [18]: 6% |
| C/C(=C/SS/C=C(/C)n1c(C(=O)c2ccc(Cl)cc2)noc1=O)n1c(C(=O)c2ccc(Cl)cc2)noc1=O | 4390 | 6 | 72 | 4 | – | – | – | – |
| CCS/C=C(/C)n1c(C(=O)c2ccc(Cl)cc2)noc1=O | 2090 | 27 | – | – | – | 75 | 30 | – |
| C/C(=C/SCC(C)C)n1c(C(=O)c2ccc(Cl)cc2)noc1=O | 2070 | 6 | 84 | 5 | – | – | – | – |
| C/C(=C/[S][Ag])n1c(C(=O)c2ccc(Cl)cc2)noc1=O | – | – | – | 7 | 4 | – | – | Activity (Aorta [24]): <30%; Activity [26]: 49% |
| C/C(=C/[S][Ag])n1c(C(=O)c2ccc(Br)cc2)coc1=O | – | 26 | – | – | – | – | – | Activity (Heart [9]): 30%; Activity (Heart [10]): -4%; Activity [12]: 18%; Activity (Aorta [24]): <30%; Activity [26]: 32%; Activity (Heart [16]): -3%; Activity (Heart [17]): 0% |
| CCCS/C=C(/C)n1c(C(=O)c2ccc(Cl)cc2)noc1=O | 2190 | 15 | 84 | – | – | – | 17 | – |
| C/C(=C/Sc1sc([N+](=O)[O-])cc1[N+](=O)[O-])n1c(C(=O)c2ccc(Cl)cc2)noc1=O | 1420 | – | – | – | 35 | 67 | 15 | – |
| C/C(=C/SCc1ccccc1)n1c(C(=O)c2ccc(Br)cc2)noc1=O | 1280 | – | – | – | 6 | 80 | – | Activity [6]: 31% |
| C/C(=C/SS/C=C(/C)n1c(C(=O)c2ccc(Br)cc2)noc1=O)n1c(C(=O)c2ccc(Br)cc2)noc1=O | 1700 | 5 | 73 | 9 | – | – | – | Ki [8]: 200 nM |

More lines, in order of falling EC50 [1], values ahead:

| EC50 [1] [nM] | SMILES | Activity (Aorta [2]) [%] | Activity [3] [%] | Activity [4] [%] | Activity (Aorta [5]) [%] | Activity [20] [%] | Activity [21] [%] | also measured |
| --- | --- | --- | --- | --- | --- | --- | --- | --- |
| 1220 | CCCS/C=C(/C)n1c(C(=O)c2ccc(Br)cc2)noc1=O | 26 | 80 | 10 | – | – | – | – |
| 1110 | C/C(=C/S(C)(=O)=O)n1c(C(=O)c2ccc(Cl)cc2)noc1=O | 13 | 72 | 7 | – | – | – | – |
| 1030 | CCCCCCCCCS/C=C(/C)n1c(C(=O)c2ccc(Br)cc2)noc1=O | 12 | 84 | 3 | – | – | – | – |
| 910 | C/C(=C/SCC(C)C)n1c(C(=O)c2ccc(Br)cc2)noc1=O | 24 | 88 | 16 | – | – | – | – |
| 800 | CC1=CSC(O)(c2ccc(Cl)cc2)c2noc(=O)n21 (stereo not drawn) | – | – | – | 26 | – | 18 | Activity (Aorta [24]): <30%; Activity [14]: 80% |
| 790 | COc1ccc([C@@H]2Sc3ccccc3N(CCN(C)C)C(=O)[C@@H]2OC(C)=O)cc1 [DILTIAZEM] | 88 | – | – | – | – | – | Activity [8]: Dose-dependent effect; Activity (Heart [9]): 34%; Activity (Heart [10]): -25%; EC50 (Heart [11]): 9.33 nM; Activity [12]: 94%; EC50 (Heart [13]): 21.9 nM; Activity [14]: 78%; EC30 [15]: 70 nM; Activity (Heart [16]): -51%; Activity (Heart [17]): -59% |
| 730 | C/C(=C/Sc1sc([N+](=O)[O-])cc1[N+](=O)[O-])n1c(C(=O)c2ccc(Br)cc2)noc1=O | – | – | – | 32 | – | – | Activity [6]: 27%; Activity [7]: 85% |
| 670 | CCCCCCCCCS/C=C(/C)n1c(C(=O)c2ccc(Cl)cc2)noc1=O | 5 | – | 2 | – | – | – | Activity [14]: 84% |
| 480 | C/C(=C/[S+](C)[O-])n1c(C(=O)c2ccc(Br)cc2)noc1=O (stereo not drawn) | 2 | 89 | 33 | – | – | – | Ki [8]: 23680 nM |
| 410 | CS/C=C(/C)n1c(C(=O)c2ccc(Br)cc2)noc1=O | 10 | – | – | – | 95 | – | Ratio IC50 [22]: 60; Ki [8]: 490 nM; Activity [8]: Dose-dependent effect; Activity [23]: Not Active; Activity [6]: 2%; IC50 [25]: 25210 nM; Activity [25]: Dose-dependent effect; Activity [26]: <50% |
| 320 | CC1=CSC(O)(c2ccc(Br)cc2)c2noc(=O)n21 (stereo not drawn) | – | – | – | 12 | 97 | 18 | Ratio IC50 [22]: 100; Ki [8]: 290 nM; Activity [8]: Dose-dependent effect; Activity [23]: Not Active; Activity (Aorta [24]): <30%; IC50 [25]: 33360 nM; Activity [25]: Dose-dependent effect |
| 320 | COc1ccc(C2(O)SC=C(C)n3c2noc3=O)cc1 (stereo not drawn) | – | – | – | 12 | 97 | 18 | – |
| 280 | C/C(=C/S(C)(=O)=O)n1c(C(=O)c2ccc(Br)cc2)noc1=O | – | – | – | 6 | 73 | – | Activity [18]: 7%; Activity [19]: 25% |
| 270 | CCOC1(c2ccc(Cl)cc2)SC=C(C)n2c1noc2=O (stereo not drawn) | – | – | – | 28 | – | 16 | Activity [7]: 53% |
| 230 | CC1=CSC(O)(c2ccccc2)c2noc(=O)n21 (stereo not drawn) | – | – | – | 4 | – | 14 | Activity [14]: 95% |
| 210 | C/C(=C/[S+](C)[O-])n1c(C(=O)c2ccc(Cl)cc2)noc1=O (stereo not drawn) | 7 | – | 4 | – | 71 | – | – |
| 40 | CCOC1(c2ccc(Br)cc2)SC=C(C)n2c1noc2=O (stereo not drawn) | – | – | – | 19 | 77 | – | Activity (Heart [9]): 32%; Activity (Heart [10]): -14%; Activity [6]: 5%; Activity (Heart [16]): -9%; Activity (Heart [17]): -3% |
